# Bioassay records as filed in PubChem.
# hERG protect: compounds protecting human hERG from proarrhythmic drug block. CHO-hERG, FluxOR thallium flux, dofetilide IC70 present. AID 1511. activation (rescue from dofetilide block), less the hit threshold, % at 10 µM. Q12809. 310,000 tested, 0.51% active;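 active = activation above the mean of controls blocked by dofetilide plus 5 SD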;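 also: thallium influx through hERG after potassium depolarization seen as dye fluorescence rise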
# KCNQ1 pot: human KCNQ1 channel potentiation or activation; 310,000 tested, 0.35% active; B-score at 10 µM; CHO-K1 KCNQ1, thallium flux FluxOR fluorescence; active compounds read high; P51787; AID 2648;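 active = fluorescence ratio B-score, a plate-corrected score, at least three library SD, with initial intensity B-score within 5 SD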
# Target sequence (P51787 whole entry, looked up): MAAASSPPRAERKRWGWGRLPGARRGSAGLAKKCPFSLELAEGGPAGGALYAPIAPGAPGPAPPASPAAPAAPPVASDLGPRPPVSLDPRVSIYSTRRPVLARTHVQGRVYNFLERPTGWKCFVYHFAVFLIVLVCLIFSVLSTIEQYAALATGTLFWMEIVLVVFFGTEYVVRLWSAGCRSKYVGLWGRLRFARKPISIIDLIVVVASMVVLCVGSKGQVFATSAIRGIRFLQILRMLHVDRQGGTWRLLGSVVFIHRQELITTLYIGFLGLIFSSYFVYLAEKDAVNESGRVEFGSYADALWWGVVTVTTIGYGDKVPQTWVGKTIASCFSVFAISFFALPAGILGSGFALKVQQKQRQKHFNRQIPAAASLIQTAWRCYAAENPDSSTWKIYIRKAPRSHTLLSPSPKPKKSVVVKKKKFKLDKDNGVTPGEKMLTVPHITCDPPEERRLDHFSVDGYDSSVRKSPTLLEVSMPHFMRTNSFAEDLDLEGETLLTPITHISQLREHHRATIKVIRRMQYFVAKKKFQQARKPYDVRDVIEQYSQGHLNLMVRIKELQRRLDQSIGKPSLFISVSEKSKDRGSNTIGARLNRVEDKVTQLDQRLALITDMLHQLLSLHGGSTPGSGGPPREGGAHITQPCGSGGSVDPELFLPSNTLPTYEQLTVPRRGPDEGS
#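 Medium – assay buffer, equal DMSO in all wells · Material – CHO-K1 cell line with stable KCNQ1 potassium channel expression · Signal – kinetic FluxOR thallium fluorescence, 10-s 1-Hz baseline, 110-s post-stimulus read · Compound – single concentration per compound, DMSO matched to controls · Schedule – 37 °C overnight plating, 90-min dark dye load, 20-min compound pretreatment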
# KCNK9 block: inhibitors of human KCNK9 two-pore domain potassium channel; 310,000 tested, 1.2% active; HEK293 KCNK9, FluxOR thallium flux fluorescence; active compounds read low; B-score at 10 µM; Q9NPC2;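 active = ratio B-score over 3 SD below the library mean, with starting fluorescence within 5 SD of its mean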;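 also: negative B-score means less thallium flux so channel inhibition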
# KCNK3 inh: human KCNK3 channel inhibition, primary screen. CHO-KCNK3 thallium flux, FluxOR fluorescence; active compounds read low. B-score at 10 µM. 340,000 tested, 0.84% active;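 active = B-score under library mean minus 4 SD, starting fluorescence ratio at most library mean plus 5 SD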;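 also: more negative B-score means stronger inhibition of thallium flux through KCNK3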
# KCNQ1 inh: blocks the human KCNQ1 potassium channel; P51787; CHO-K1 KCNQ1, FluxOR thallium flux fluorescence; active compounds read high; B-score at 10 µM; 310,000 tested, 1.3% active;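 active = compounds whose thallium flux B-score, printed positive for inhibition, exceeds three library SD while starting fluorescence stays within three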;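 also: channel opened by potassium depolarization with thallium stimulus after 20 min compound exposure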
# Starred values were filed as active, the others as inactive; i = inactive; . = not tested or not shown. Hits are enriched below; roughly 3.1% of the tested compounds scored in any of these assays.
SMILES,hERG protect,KCNQ1 pot,KCNK9 block,KCNK3 inh,KCNQ1 inh
COc1cc(-c2nnc(-c3cc(-c4ccccc4)nc4ccccc34)o2)cc(OC)c1OC,.,.,.,i,.
Cc1ccc(NC(=O)CN2C(=O)S/C(=C\c3cccn3-c3cccc(C(=O)O)c3)C2=O)c(C)c1,5.4*,i,i,i,i
Cc1cc(C)nc(SCc2ccc(Cl)cc2)n1,-6,i,i,i,i
CC1(C)CCC/C(=C\c2ccccc2)C1=O,-12,i,i,i,i
O=C(NCc1ccccc1)c1ccc(S(=O)(=O)N2CCCc3ccccc32)cc1,-15,i,-7.3*,i,i
COc1ccccc1-c1nnc(SCC(=O)Nc2ccc3[nH]c(=O)[nH]c3c2)n1N,-1,i,i,i,i
COc1cc(-c2noc(C)c2C(=O)NCCc2ccccc2)cc(OC)c1OC,.,.,.,i,.
CCOc1ccc(-n2c(SCC(=O)Nc3nccs3)nnc2-c2ccoc2C)cc1,-6,i,i,i,i
COc1ccc(NC(=O)CN(C)C(=O)C(C)N2C(=O)c3ccccc3C2=O)cc1 (stereo not drawn),-6,i,i,i,i
Cc1cccc(OCC(=O)Nc2ccc3c(c2)nc(CCN2CCN(c4ccccn4)CC2)n3C)c1,-21,i,i,i,i
CCn1c(-c2cc(-c3ccc(C)cc3)nc3ccccc23)n[nH]c1=S,-1,i,i,i,i
O=C1NC(=O)C2(CCCCCC2)N1,.,.,.,i,.
CC(C)N(C(=O)[C@H]1CC(CC(=O)NCC23CC4CC(CC(C4)C2)C3)C(=O)N2CCc3c([nH]c4ccccc34)[C@]12C)C(C)C (stereo partly drawn),.,.,.,i,.
COc1ccccc1Nc1nc(NCC(C)C)nc(N)c1[N+](=O)[O-],-8,i,i,i,i
CCN1CC=C2C(C1)C(c1ccc(Cl)s1)C(C#N)=C(N)C2(C#N)C#N (stereo not drawn),-20,i,i,i,11*
O=C(O)CCSCCCN1C(=O)c2cccc3cccc(c23)C1=O,-12,i,i,i,i
O=C(c1ccccc1)C(Nc1ccccn1)c1ccccc1 (stereo not drawn),-13,i,-7*,i,i
O=C(Nc1ccc([N+](=O)[O-])cn1)c1cc(-c2cccc(Br)c2)nc2ccccc12,-23,i,i,i,i
CCCCOC(=O)c1ccc(NC(=S)NC(=O)c2c(Cl)cnn2C)cc1,15*,8*,i,i,i
COc1ccc(NC(=O)N2CCC(c3nc(-c4cccs4)no3)CC2)cc1,-10,i,i,i,i
COc1ccc(NC(=O)CC2CCCCC2)cc1OC,5.7*,i,i,i,i
CC(C)c1ccc(NC2CCCN(C(=O)CCc3cnn(C)c3)C2)cc1 (stereo not drawn),-5,i,i,i,i
Cc1nc(SCC(=O)NC(=O)NCc2ccco2)nc(C)c1C,6.7*,i,i,i,i
CCc1ccccc1NC1c2ccccc2C(=O)N1Cc1ccco1 (stereo not drawn),-11,i,i,i,i
Cn1c(=O)c2[nH]c(C(O)c3ccc(Cl)cc3)nc2n(C)c1=O (stereo not drawn),.,.,.,i,.
SMILES,hERG protect,KCNQ1 pot,KCNK9 block,KCNK3 inh,KCNQ1 inh
Oc1ccc(C=NN=C2c3ccccc3-c3ccccc32)c(O)c1,.,.,.,-8.8*,.
O=S(OCCN1CCOCC1)C(c1ccccc1)c1ccccc1 (stereo not drawn),.,.,.,i,.
Cc1ccc(C(=O)Nc2ncc([N+](=O)[O-])s2)cc1,-2,i,i,i,6*
Nc1nc(-c2ccccn2)nc(N)c1Cc1ccc(Cl)cc1Cl,-12,9*,i,i,i
O=C(NCc1ccccc1)C(=O)Nc1nc(C23CC4CC(CC(C4)C2)C3)cs1,18*,10*,i,i,i
COc1ccc(C(=O)Nc2oc(-c3ccccc3)c(-c3ccccc3)c2C#N)cc1,-16,i,i,i,7*
CC(N=c1ccccn1C(=O)Nc1cccc(C(F)(F)F)c1)c1ccco1 (stereo not drawn),-6,i,i,i,9*
O=C(Nc1ccccc1)/C(=C/c1ccccc1)c1ccccc1,-11,i,-7*,i,i
CCCNC(=O)c1nnsc1S(=O)(=O)c1ccc(Cl)cc1,.,.,.,-9.1*,.
O=C(O)CN1C(=O)Nc2ccc(Br)cc2C1c1ccccc1 (stereo not drawn),-7,i,i,i,i
CCOC(=O)c1ccccc1OC(=O)CS(=O)c1ccccc1[N+](=O)[O-] (stereo not drawn),-8,i,i,i,6*
COc1cc(C(=O)Nc2ccc(NC(=O)c3ccccc3Cl)nc2)cc(OC)c1OC,-11,i,i,i,i
NS(=O)(=O)c1ccc(NC(=O)CSc2n[nH]c(=O)n2C2CC2)cc1,.,.,.,i,.
COC(=O)c1cc(-c2ccc(S(=O)(=O)N3CCCC(C)C3)cc2)c(C(F)(F)F)s1 (stereo not drawn),-12,i,i,i,6*
Nc1ccc(S(=O)(=O)NC2(C(F)(F)F)NC(=O)N(Cc3ccccc3)C2=O)cc1 (stereo not drawn),-5,i,i,i,i
O=C(COc1cccc(C(F)(F)F)c1)Nc1ccccc1N1CCCCC1,-15,i,-7.8*,i,i
Cc1ccc(S(=O)(=O)N(C)C)cc1NC(=O)COc1ccccc1C(=O)Nc1ccccc1,-9,i,i,i,i
O=C(COC(=O)/C=C/c1ccc2c(c1)OCO2)NC1CC1,5.4*,i,i,i,i
O=C(c1ccoc1)N1CCC2(CC1)Oc1ccc(Cl)cc1C(=O)C21CC(c2ccc(Cl)cc2)=NO1 (stereo not drawn),-12,i,i,i,6*
O=C(NCCCN1CCOCC1)c1cc2c([nH]c3ccccc32)c(-c2cccc(Br)c2)n1,-30,i,i,i,8*
Cc1cc(C)cc(NC(=S)N2CCC(C(=O)c3ccc(F)cc3)CC2)c1,.,.,.,i,.
O=C(NC(=S)Nc1ccc(Br)cn1)c1cccs1,4,13*,i,i,i
O=C(Nc1ccccc1N1CCCC1)c1ccccc1F,-2,i,i,i,i
CCc1ccc(/C=C/C(=O)c2cc(Br)ccc(=O)c2O)cc1,0,38*,i,i,i
COc1ccc(-c2cn3cc(C(=O)NN)ccc3n2)cc1,5.2*,i,i,i,i
O=[N+]([O-])c1cc(C=Nc2cccc3c(O)cccc23)ccc1Cl,-8,i,i,.,7*
CC(/C=C1\SC(=S)N(NC(=O)c2ccccc2C)C1=O)=C\c1ccccc1,-9,i,i,i,i
